# Where “and” joins values, the source holds several entries; their conditions need not be identical. Equal entries are not always repeated. Marks after values point to notes of the source that are not given here.
# How the values were obtained:
# SW620 xenografts = assay: Anti-tumour efficacy, SW620 xenografts; type: in vivo, mice
# Body weight = type: in vivo, mice; conditions: for Maximum body weight loss: SW620 xenograft studies
# HCT116-N7 xenografts = assay: Anti-tumour efficacy, HCT116-N7 xenografts; type: in vivo, mice
# ATM = ATM (Homo sapiens, UniProt Q13315); assay: Enzyme inhibition, purified ATM; type: biochemical
# Procedure, shortened: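 Enzymes were isolated from HeLa cells: ATM plus DNA-PK, PI3K, ATR, PI4K and mTOR. Activity was measured across increasing test compound concentrations. IC50 was calculated from sigmoid plots of inhibitor concentration versus activity. Values are the mean of five independent experiments.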
# LoVo cells = assay: Clonogenic survival assay, LoVo; type: cell-based, human; conditions: for Enhancement factor / % Survival Cytotoxic + KU59403 / % Survival Cytotoxic alone: LoVo; for Enhancement factor: 1 μM KU59403
# Procedure, shortened: (§1)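 Clonogenic assay in RPMI 1640 + 10% FBS, 37°C, 5% CO2, <30 passages; HCT116-N7 stably expresses HPV16 E6. Exponentially growing cells had 16 h exposure to cytotoxic (etoposide, doxorubicin or camptothecin; etoposide 1 μM for the bar data) ± test compound 1 μM in 0.5% DMSO, then were seeded for colonies. Survival was normalised to DMSO or inhibitor-alone control. Enhancement factor = survival cytotoxic alone ÷ survival combination, per experiment; 3 independent experiments.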
# [1] = target: ATM activity in SW620 cells (Homo sapiens, UniProt Q13315); assay: Inhibition of cellular ATM activity, SW620; type: cell-based; conditions: 1 μM
# [2] = target: ATM activity in HCT116 cells (Homo sapiens, UniProt Q13315); assay: Inhibition of IR-induced ATM activity, HCT116; type: cell-based; conditions: 1 μM
# [3] = Plasma and tumour concentrations in SW620 tumour-bearing nude mice; type: in vivo
# Procedure, shortened: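 Female CD-1 nude mice carried SW620 s.c. flank xenografts (1×10^7 cells) of ~650 mm³. Test compound was given at 50 mg/kg i.p. in equimolar phosphoric acid/saline, pH 4. The comparator ATM inhibitor was given at 10 mg/kg i.p. in phosphoric acid, 5% DMSO, 10% encapsin, pH 4. Dosing volume was 10 ml/kg. Plasma and tumour were sampled at 1 and 4 h and analysed by HPLC; the tumour detection limit was 0.5 μM.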
# SW620 cells = assay: Clonogenic survival assay, SW620; type: cell-based, human; conditions: for Enhancement factor: 1 μM KU59403
# Procedure, shortened: as §1
# human tumour cell lines [4] = assay: Concentration needed for in vitro chemo- and radio-sensitisation; type: cell-based
# [5] = test system: ATM activity in MDA-MB231 cells; assay: Inhibition of IR-induced ATM activity, MDA-MB231; type: cell-based, human; conditions: 1 μM
# MDA-MB-231 cells = assay: Clonogenic survival assay, MDA-MB-231; type: cell-based, human; conditions: MDA-MB-231, etoposide 1 μM + KU59403 1 μM (Figure 1D)
# Procedure, shortened: as §1
# HCT116-N7 cells = assay: Clonogenic survival assay, HCT116-N7; type: cell-based, human; conditions: HCT116-N7, etoposide 1 μM + KU59403 1 μM (Figure 1D)
# Procedure, shortened: as §1
# HCT116 cells = assay: Clonogenic survival assay, HCT116; type: cell-based, human; conditions: HCT116, etoposide 1 μM + KU59403 1 μM (Figure 1D)
# Procedure, shortened: as §1
# [6] = Plasma and tissue concentrations in Balb/C mice; type: in vivo; conditions: 25 mg/kg i.v., female Balb/C mice, at 4 hr
# Procedure, shortened: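 Female Balb/C mice (non-tumour-bearing) received 25 mg/kg i.v. (10 ml/kg) in equimolar phosphoric acid/saline, pH 4. At time points to 4 h, mice were bled by terminal cardiac puncture. Plasma was stored at −20 °C; brain, liver, spleen and lung were snap frozen and homogenised in PBS (1:3 w/v). Samples underwent HPLC against a plasma standard curve (0.05-10 μg/ml); tissue was quantified by method of addition. n = 3 mice per time point.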
# human tumour cell lines [7] = conditions: cited from earlier work
# [8] = etopophos (equivalent to 10 mg/kg etoposide) daily ×5 alone
# [9] = KU59403 12.5 mg/kg 2× daily ×5 alone
# [10] = KU59403 25 mg/kg daily ×5 alone
# [11] = etopophos + KU59403 6 mg/kg 2× daily ×5
# [12] = etopophos + KU59403 12.5 mg/kg 1× daily ×5 5 hr post
# [13] = etopophos + KU59403 12.5 mg/kg 1× daily ×5 concurrent
# [14] = etopophos + KU59403 12.5 mg/kg 2× daily ×5
# [15] = etopophos + KU59403 25 mg/kg 2× daily ×5
# [16] = irinotecan + KU59403 25 mg/kg daily ×5
# [17] = etopophos 11.35 mg/kg i.p. daily ×5 + KU59403 25 mg/kg i.p. twice daily for 5 days
# ATM, sequence (Q13315 whole entry): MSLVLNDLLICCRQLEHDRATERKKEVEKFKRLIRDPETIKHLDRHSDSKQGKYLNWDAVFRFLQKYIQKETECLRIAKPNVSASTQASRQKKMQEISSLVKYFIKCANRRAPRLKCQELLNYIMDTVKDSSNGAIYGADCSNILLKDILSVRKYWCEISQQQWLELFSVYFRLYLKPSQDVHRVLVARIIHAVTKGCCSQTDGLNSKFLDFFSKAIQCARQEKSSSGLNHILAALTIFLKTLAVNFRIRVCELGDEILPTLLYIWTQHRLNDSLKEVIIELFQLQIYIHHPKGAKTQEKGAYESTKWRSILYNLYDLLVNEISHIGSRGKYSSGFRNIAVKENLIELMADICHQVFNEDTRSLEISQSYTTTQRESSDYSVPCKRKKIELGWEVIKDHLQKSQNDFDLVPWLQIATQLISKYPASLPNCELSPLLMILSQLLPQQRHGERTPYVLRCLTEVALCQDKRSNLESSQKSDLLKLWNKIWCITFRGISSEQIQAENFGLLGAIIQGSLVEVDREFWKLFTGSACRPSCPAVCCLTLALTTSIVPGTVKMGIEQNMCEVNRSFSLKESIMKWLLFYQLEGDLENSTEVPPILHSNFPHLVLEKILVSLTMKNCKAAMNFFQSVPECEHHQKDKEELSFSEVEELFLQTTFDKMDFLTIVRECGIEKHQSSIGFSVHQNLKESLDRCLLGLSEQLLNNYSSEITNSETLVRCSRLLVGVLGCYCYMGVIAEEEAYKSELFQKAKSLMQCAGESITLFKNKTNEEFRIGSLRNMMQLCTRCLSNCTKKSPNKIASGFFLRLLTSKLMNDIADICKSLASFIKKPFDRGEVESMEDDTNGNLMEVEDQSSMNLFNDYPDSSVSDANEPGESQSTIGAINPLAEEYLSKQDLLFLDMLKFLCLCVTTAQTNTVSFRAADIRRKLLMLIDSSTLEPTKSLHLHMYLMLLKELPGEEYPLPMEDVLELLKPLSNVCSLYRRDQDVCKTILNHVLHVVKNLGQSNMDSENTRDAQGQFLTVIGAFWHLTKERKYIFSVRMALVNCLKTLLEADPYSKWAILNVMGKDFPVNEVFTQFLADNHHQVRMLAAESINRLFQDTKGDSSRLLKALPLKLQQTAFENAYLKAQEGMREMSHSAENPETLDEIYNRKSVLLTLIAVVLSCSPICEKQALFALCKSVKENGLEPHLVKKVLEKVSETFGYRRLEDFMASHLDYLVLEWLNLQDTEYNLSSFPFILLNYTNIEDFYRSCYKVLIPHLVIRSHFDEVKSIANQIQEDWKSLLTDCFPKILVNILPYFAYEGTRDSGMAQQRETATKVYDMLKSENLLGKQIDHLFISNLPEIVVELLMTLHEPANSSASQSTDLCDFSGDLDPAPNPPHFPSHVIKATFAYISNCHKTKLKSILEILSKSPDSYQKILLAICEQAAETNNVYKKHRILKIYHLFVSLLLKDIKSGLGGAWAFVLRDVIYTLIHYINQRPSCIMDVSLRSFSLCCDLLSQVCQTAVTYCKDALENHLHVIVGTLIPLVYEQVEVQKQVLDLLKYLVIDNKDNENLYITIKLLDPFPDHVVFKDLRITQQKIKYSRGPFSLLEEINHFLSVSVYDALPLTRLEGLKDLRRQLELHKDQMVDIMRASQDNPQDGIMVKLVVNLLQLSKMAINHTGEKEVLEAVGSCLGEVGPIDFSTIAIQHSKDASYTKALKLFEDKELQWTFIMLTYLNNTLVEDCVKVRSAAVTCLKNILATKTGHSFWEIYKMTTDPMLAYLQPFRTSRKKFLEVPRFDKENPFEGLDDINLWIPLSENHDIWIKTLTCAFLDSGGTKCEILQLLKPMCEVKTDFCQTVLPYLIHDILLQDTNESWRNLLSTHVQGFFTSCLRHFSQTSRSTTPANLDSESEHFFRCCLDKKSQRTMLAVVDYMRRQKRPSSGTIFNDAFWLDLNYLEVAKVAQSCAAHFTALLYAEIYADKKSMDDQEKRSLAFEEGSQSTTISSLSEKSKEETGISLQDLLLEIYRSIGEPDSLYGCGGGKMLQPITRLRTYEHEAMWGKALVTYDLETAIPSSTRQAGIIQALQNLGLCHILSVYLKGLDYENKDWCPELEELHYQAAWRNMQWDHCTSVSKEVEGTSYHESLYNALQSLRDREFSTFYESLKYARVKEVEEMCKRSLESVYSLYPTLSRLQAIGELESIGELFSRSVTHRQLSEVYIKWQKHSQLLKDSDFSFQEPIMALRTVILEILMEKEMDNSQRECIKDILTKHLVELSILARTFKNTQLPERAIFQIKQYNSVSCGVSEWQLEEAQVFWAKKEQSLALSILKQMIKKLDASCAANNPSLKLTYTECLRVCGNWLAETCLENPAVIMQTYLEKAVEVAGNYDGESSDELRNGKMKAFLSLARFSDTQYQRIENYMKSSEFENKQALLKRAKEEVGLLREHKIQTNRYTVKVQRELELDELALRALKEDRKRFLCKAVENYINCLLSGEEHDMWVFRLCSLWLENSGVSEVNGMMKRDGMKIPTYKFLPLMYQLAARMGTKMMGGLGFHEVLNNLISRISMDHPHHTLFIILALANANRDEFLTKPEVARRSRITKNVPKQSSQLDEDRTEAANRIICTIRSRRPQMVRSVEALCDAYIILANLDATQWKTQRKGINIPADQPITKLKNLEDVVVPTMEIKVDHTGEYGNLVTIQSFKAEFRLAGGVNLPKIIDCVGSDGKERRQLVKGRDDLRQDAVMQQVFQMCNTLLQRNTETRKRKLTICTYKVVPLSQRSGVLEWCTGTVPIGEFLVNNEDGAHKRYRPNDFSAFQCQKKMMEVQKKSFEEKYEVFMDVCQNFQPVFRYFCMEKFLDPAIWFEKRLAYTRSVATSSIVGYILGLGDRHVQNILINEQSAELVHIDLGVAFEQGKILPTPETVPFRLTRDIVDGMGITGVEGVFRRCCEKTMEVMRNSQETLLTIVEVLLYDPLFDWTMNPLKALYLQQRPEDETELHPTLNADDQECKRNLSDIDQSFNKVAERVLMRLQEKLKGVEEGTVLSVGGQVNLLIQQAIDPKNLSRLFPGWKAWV
# ATM activity in SW620 cells, sequence (Q13315 whole entry): as above
# ATM activity in HCT116 cells, sequence (Q13315 whole entry): as above
compound,measurement,setting,value
"COc1cc([C@@H]2c3cc4c(cc3[C@@H](O[C@@H]3O[C@@H]5CO[C@@H](C)O[C@H]5[C@H](O)[C@H]3O)[C@H]3COC(=O)[C@H]23)OCO4)cc(OC)c1OP(=O)(O)O [etopophos, Etoposide phosphate, reference compound]",Delay,SW620 xenografts; [8],4 days
same,Time to RTV4,SW620 xenografts; [8],10.5 days
same,Nadir % Starting Body weight,Body weight; [8],98.6%
same,Maximum body weight loss,Body weight; given as a single agent,< 2%
same,Median time to RTV4,HCT116-N7 xenografts; etopophos 11.35 mg/kg i.p. daily for 5 days alone,5.5 days
CN1CCN(CCC(=O)Nc2ccc3c(c2)Sc2cccc(-c4cc(=O)cc(N5CCOCC5)o4)c2S3)CC1 [KU59403],Specificity for ATM over other members of the PI3K (PIKK) family tested,ATM,at least 1000 fold
same,"% survival, inhibitor alone","LoVo cells; LoVo cells, KU59403 1 μM alone, 16 hr",88± 7%
same,Enhancement factor,LoVo cells; camptothecin 10 nM,7 and 6.9 ± 3.8
same,% Survival Cytotoxic + KU59403,"LoVo cells; doxorubicin 10 nM + 1 μM KU59403, 16 hr",16 ± 6.9 %
same,Enhancement factor,LoVo cells; doxorubicin 10 nM,3.2 ± 1
same,% Survival Cytotoxic + KU59403,"LoVo cells; doxorubicin 100 nM + 1 μM KU59403, 16 hr",0.35 ± 0.04 %
same,Enhancement factor,LoVo cells; doxorubicin 100 nM,6.1 ± 2.1
same,% Survival Cytotoxic + KU59403,"LoVo cells; etoposide 100 nM + 1 μM KU59403, 16 hr",18 ± 0.5 %
same,Enhancement factor,LoVo cells; etoposide 100 nM,3.3 ± 0.4
same,% Survival Cytotoxic + KU59403,"LoVo cells; etoposide 1 μM + 1 μM KU59403, 16 hr",1.1 ± 0.2 %
same,Enhancement factor,LoVo cells; etoposide 1 μM,3.8 ± 1.5
same,Delay,SW620 xenografts; [9],0.5 days
same,Time to RTV4,SW620 xenografts; [9],7 days
same,Delay,SW620 xenografts; [10],5.5 days
same,Time to RTV4,SW620 xenografts; [10],12 days
same,Increase in etopophos-induced tumour growth delay,"SW620 xenografts; KU59403 25 mg/kg twice daily, SW620 xenografts",3 fold
same,Delay,SW620 xenografts; [11],5.5 days
same,Enhancement (%),SW620 xenografts; [11],38%
same,Time to RTV4,SW620 xenografts; [11],12 days
same,Delay,SW620 xenografts; [12],3.5 days
same,Time to RTV4,SW620 xenografts; [12],10 days
same,Delay,SW620 xenografts; [13],10 days
same,Enhancement (%),SW620 xenografts; [13],150%
same,Time to RTV4,SW620 xenografts; [13],16.5 days
same,Delay,SW620 xenografts; [14],8.5 days
same,Enhancement (%),SW620 xenografts; [14],113 ^§ %
same,Time to RTV4,SW620 xenografts; [14],15 days
same,Delay,SW620 xenografts; [15],11.5 days
same,Time to RTV4,SW620 xenografts; [15],18 days
same,Enhancement (%),"SW620 xenografts; etopophos + KU59403 25 mg/kg 2× daily ×5, 25 mg/kg",190 ^* %
same,Delay,SW620 xenografts; [16],19.5 days
same,Time to RTV4,SW620 xenografts; [16],26 days
same,Enhancement (%),"SW620 xenografts; irinotecan + KU59403 25 mg/kg daily ×5, 25 mg/kg",144% and 144 ^* %
same,Nadir % Starting Body weight,Body weight; [9],100%
same,Nadir % Starting Body weight,Body weight; [10],99.7%
same,Maximum body weight loss,Body weight; combination of KU59403 and etopophos,7%
same,Nadir % Starting Body weight,Body weight; [11],96.9%
same,Nadir % Starting Body weight,Body weight; [12],94.3%
same,Nadir % Starting Body weight,Body weight; [13],96.5%
same,Nadir % Starting Body weight,Body weight; [14],94.9%
same,Nadir % Starting Body weight,Body weight; [15],93.3%
same,Maximum body weight loss,Body weight; given as a single agent,< 2%
same,Nadir % Starting Body weight,Body weight; [16],100%
same,Inhibition of ATM activity,[1],> 50%
same,Inhibition of IR-induced ATM activity,[2],> 50%
same,Time plasma concentration maintained,"[3]; 50 mg/kg i.p., SW620-bearing nude mice",at least 4 hours
same,Tumour concentration,"[3]; 50 mg/kg i.p., SW620 xenograft, 4 hour time point",1.9 µM
same,Plasma concentration,"[3]; single dose 50 mg/kg i.p., SW620-bearing nude mice, 1 and 4 hours",5 µM
same,% Survival Cytotoxic + KU59403,"SW620 cells; SW620, camptothecin 10 nM + 1 μM KU59403, 16 hr",0.71 ± 0.35 %
same,Enhancement factor,"SW620 cells; SW620, camptothecin 10 nM",4 and 4.3 ± 2.8
same,% Survival Cytotoxic + KU59403,"SW620 cells; SW620, doxorubicin 10 nM + 1 μM KU59403, 16 hr",17 ± 0.2 %
same,Enhancement factor,"SW620 cells; SW620, doxorubicin 10 nM",2.9 ± 0.6
same,% Survival Cytotoxic + KU59403,"SW620 cells; SW620, doxorubicin 100 nM + 1 μM KU59403, 16 hr",0.01 ± .001%
same,Enhancement factor,"SW620 cells; SW620, doxorubicin 100 nM",1.8 ± 0.7
same,% Survival Cytotoxic + KU59403,"SW620 cells; SW620, etoposide 100 nM + 1 μM KU59403, 16 hr",35 ± 12 %
same,Enhancement factor,"SW620 cells; SW620, etoposide 100 nM",2.9 ± 1.5
same,% Survival Cytotoxic + KU59403,"SW620 cells; SW620, etoposide 1 μM + 1 μM KU59403, 16 hr",0.41 ± 0.23 %
same,Enhancement of etoposide cytotoxicity,"SW620 cells; SW620, etoposide 1 μM + KU59403 1 μM (Figure 1D)",11.9 ± 4.7 fold and 12 fold
same,Enhancement factor,"SW620 cells; SW620, etoposide 1 μM",12 ± 7
same,"% survival, inhibitor alone","SW620 cells; SW620 cells, KU59403 1 μM alone, 16 hr",91± 6%
same,Concentration at which an effective chemo-sensitiser,human tumour cell lines [4],1 µM
same,Increase in etopophos-induced tumour growth delay,"HCT116-N7 xenografts; KU59403 25 mg/kg twice daily, HCT116-N7 xenografts",3 fold
same,Enhancement of etopophos activity,HCT116-N7 xenografts; [17],300%
same,Etopophos-induced tumour growth delay,HCT116-N7 xenografts; [17],8.5 days
same,Inhibition of IR-induced ATM activity,[5],approximately 50%
same,Enhancement of etoposide cytotoxicity,MDA-MB-231 cells,3.8 ± 1.8 fold
same,Enhancement of etoposide cytotoxicity,HCT116-N7 cells,3.8 ± 2.5 fold
same,Enhancement of etoposide cytotoxicity,HCT116 cells,2.3 ± 1.6 fold
same,Plasma concentration,[6],less than 0.1 μM
"COc1cc([C@@H]2c3cc4c(cc3[C@@H](O[C@@H]3O[C@@H]5CO[C@@H](C)O[C@H]5[C@H](O)[C@H]3O)[C@H]3COC(=O)[C@H]23)OCO4)cc(OC)c1O [Etoposide, etoposide, reference compound]",% Survival Cytotoxic alone,"LoVo cells; cytotoxic 100 nM, 16 hr",58 ± 8.3%
same,% Survival Cytotoxic alone,"LoVo cells; cytotoxic 1 μM, 16 hr",3.9 ± 0.8%
same,% Survival Cytotoxic alone,"SW620 cells; SW620, cytotoxic 100 nM, 16 hr",89 ± 8.3%
same,% Survival Cytotoxic alone,"SW620 cells; SW620, cytotoxic 1 μM, 16 hr",3.8 ± 1.1%
"CC[C@@]1(O)C(=O)OCc2c1cc1n(c2=O)Cc2cc3ccccc3nc2-1 [Camptothecin, camptothecin, reference compound]",% Survival Cytotoxic alone,"LoVo cells; cytotoxic 10 nM, 16 hr",33 ± 7.9%
same,% Survival Cytotoxic alone,"SW620 cells; SW620, cytotoxic 10 nM, 16 hr",2.4 ± 0.2%
C[C@@H]1CN(CC(=O)Nc2ccc3c(c2)Cc2cccc(-c4cc(=O)cc(N5CCOCC5)o4)c2S3)C[C@H](C)O1 [KU-600019],Concentration needed to induce in vitro chemo- and radio-sensitisation,human tumour cell lines [7],3 µM
"COc1cccc2c1C(=O)c1c(O)c3c(c(O)c1C2=O)C[C@@](O)(C(=O)CO)C[C@@H]3O[C@H]1C[C@H](N)[C@H](O)[C@H](C)O1 [Doxorubicin, doxorubicin, reference compound]",% Survival Cytotoxic alone,"LoVo cells; cytotoxic 10 nM, 16 hr",47 ± 3.1%
same,% Survival Cytotoxic alone,"LoVo cells; cytotoxic 100 nM, 16 hr",2.1 ± 0.5%
same,% Survival Cytotoxic alone,"SW620 cells; SW620, cytotoxic 10 nM, 16 hr",50 ± 9%
same,% Survival Cytotoxic alone,"SW620 cells; SW620, cytotoxic 100 nM, 16 hr",0.02 ± 0.01%
